Source: ChEMBL document CHEMBL1145528, “Design and study of some novel ibuprofen derivatives with potential nootropic and neuroprotective properties” (Bioorg Med Chem, 2007)
Active and inactive are the calls of the source. No cut-off for these calls is given here.

What was measured:
[1] = target: T1, Acetylcholinesterase (Rattus norvegicus) (UniProt P37136); assay: Inhibition of Fischer 344 rat brain acetylcholine esterase at 0.6 mM
T1 sequence (whole entry): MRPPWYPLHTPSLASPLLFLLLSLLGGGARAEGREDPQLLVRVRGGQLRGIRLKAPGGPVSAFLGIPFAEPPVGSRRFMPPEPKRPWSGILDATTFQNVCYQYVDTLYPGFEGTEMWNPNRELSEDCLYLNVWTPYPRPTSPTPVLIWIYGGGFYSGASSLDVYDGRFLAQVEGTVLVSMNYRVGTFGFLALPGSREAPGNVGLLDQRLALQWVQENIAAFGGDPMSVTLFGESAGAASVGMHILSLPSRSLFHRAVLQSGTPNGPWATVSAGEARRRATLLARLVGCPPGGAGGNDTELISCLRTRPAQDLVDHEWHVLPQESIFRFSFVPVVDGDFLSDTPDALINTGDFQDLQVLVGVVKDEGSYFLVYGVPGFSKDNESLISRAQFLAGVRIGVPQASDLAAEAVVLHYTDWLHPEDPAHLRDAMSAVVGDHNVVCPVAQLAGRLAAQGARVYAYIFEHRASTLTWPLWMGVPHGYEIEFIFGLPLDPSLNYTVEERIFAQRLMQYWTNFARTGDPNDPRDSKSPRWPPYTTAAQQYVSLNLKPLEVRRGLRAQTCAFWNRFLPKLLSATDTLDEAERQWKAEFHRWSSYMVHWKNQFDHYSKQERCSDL
Outline: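 Brains from untreated rats homogenised (20 mg/mL) in 0.1 M phosphate buffer, pH 8, as the enzyme source. Acetylthiocholine is the substrate. Activity is read colorimetrically as thiocholine reacting with dithio-bisnitrobenzoic acid and followed as a time course. Percent inhibition is taken at the end of the incubation period.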

Liver microsomes = assay: Inhibition of Fe(2+)/ascorbate-induced lipid peroxidation in Fischer 344 rat hepatic microsomal membranes; format: functional; settings: Microsome
Mus musculus [2] = assay: Anti-inflammatory activity against of FCA-induced odema in BALB/c mouse assessed as oedema inhibition at 0.30 mmol/kg, ip; format: functional
Outline: (§1)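 FCA (0.05 mL/paw) injected intradermally into right hind paw of mice, left paw as control. Compounds suspended in water with a few drops of Tween 80, given ip 15 min before FCA. After 3 h both hind paws excised and weighed. Oedema is paw weight increase, compared with control animals given only the vehicle. Means SEM, Student's t-test.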

Mus musculus [3] = assay: Increase of oedema in BALB/c mouse with FCA-induced inflammation at 0.30 mmol/kg, ip; format: functional; outline: as §1
Mus musculus [4] = assay: Increase of oedema in BALB/c mouse with FCA-induced inflammation at 0.15 mmol/kg, ip; format: functional; outline: as §1
[5] = target: T2, Seed linoleate 13S-lipoxygenase-1 (Glycine max, UniProt P08170); assay: Inhibition of soybean lipoxygenase after 7 mins
T2 sequence (P08170 whole entry): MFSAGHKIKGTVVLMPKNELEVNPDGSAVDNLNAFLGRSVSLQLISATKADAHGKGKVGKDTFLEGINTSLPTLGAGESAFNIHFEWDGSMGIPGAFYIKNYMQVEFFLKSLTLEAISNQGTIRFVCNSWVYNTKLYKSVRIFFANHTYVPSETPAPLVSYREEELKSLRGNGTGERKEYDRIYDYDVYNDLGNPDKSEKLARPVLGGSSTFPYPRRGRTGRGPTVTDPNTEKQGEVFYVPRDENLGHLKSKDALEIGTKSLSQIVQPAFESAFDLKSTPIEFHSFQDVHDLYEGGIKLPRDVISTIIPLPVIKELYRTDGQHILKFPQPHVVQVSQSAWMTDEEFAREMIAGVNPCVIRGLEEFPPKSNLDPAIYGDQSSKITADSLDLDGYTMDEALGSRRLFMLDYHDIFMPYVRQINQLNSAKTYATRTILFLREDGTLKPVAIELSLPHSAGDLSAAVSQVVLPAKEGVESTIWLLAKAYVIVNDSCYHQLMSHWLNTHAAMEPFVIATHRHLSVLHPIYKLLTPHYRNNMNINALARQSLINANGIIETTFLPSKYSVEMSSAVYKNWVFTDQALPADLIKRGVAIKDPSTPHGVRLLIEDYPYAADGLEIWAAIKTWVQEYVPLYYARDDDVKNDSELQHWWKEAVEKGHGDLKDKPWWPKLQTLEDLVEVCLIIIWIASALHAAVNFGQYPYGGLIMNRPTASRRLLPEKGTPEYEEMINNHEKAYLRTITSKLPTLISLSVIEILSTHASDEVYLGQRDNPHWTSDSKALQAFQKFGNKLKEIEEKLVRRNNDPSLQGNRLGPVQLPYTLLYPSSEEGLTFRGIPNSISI

Mus musculus [6] = assay: Anti-inflammatory activity against of FCA-induced odema in BALB/c mouse assessed as oedema inhibition at 0.15 mmol/kg, ip; format: functional; outline: as §1
[7] = target: T3, Seed linoleate 13S-lipoxygenase-1 (Glycine max) (UniProt P08170); assay: Inhibition of soybean lipoxygenase at 0.3 mM; parameters: Activity: scale not given: the % may be the effect or the level left
T3 sequence (whole entry): T2 sequence (P08170 whole entry)
Outline: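 Soybean lipoxygenase 250 U/mL in Tris buffer pH 9. Compounds in 60% aqueous ethanol at 0.1–0.3 mM. Reaction started with sodium linoleate 0.1 mM and followed for 7 min at 28 °C by 13-hydroperoxylinoleic acid conjugated diene absorbance at 234 nm.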

Rattus norvegicus [8] = assay: Body weight change per 100g in Fischer 344 rat at 1.6 mmol/kg, sc after 4 days; format: functional
Outline: (§2)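 Rats dosed subcutaneously at 1.6 mmol/kg once daily for 4 days. Perforating gastrointestinal ulcers, melena defecation, body weight change and mortality recorded 24 h after the last injection.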

Rattus norvegicus [9] = assay: Gastrointestinal toxicity in Fischer 344 rat assessed as gastrointestinal ulceration at 1.6 mmol/kg, sc after 4 days; format: functional; outline: as §2
Rattus norvegicus [10] = assay: Mortality rate in Fischer 344 rat at 1.6 mmol/kg, sc after 4 days; format: functional
Outline: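 Rats receive the compound subcutaneously at 1.6 mmol/kg once daily for 4 days. Mortality, perforating gastrointestinal ulcers, melena defecation and body weight change are recorded 24 h after the last injection.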

Rattus norvegicus [11] = assay: Total cholesterol level in Fischer 344 rat plasma at 0.3 mmol/kg, ip after 24 hrs; format: functional
Outline: (§3)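 Compounds given ip at 0.3 mmol/kg 30 min later. Plasma total cholesterol, LDL-cholesterol and triglycerides measured in mg/dl and expressed as percent reduction against the hyperlipidemic control group. SD, Student's t-test.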

Rattus norvegicus [12] = assay: Decrease in total cholesterol in Fischer 344 rat plasma at 0.3 mmol/kg, ip after 24 hrs relative to control; format: functional; parameters: scale not given: the % may be the effect or the level left; outline: as §3
Rattus norvegicus [13] = assay: Decrease in LDL level in Fischer 344 rat plasma at 0.3 mmol/kg, ip after 24 hrs relative to control; format: functional; parameters: scale not given: the % may be the effect or the level left; outline: as §3
Rattus norvegicus [14] = assay: LDL level in Fischer 344 rat plasma at 0.3 mmol/kg, ip after 24 hrs; format: functional; outline: as §3
Rattus norvegicus [15] = assay: Decrease in triglyceride level in Fischer 344 rat plasma at 0.3 mmol/kg, ip after 24 hrs relative to control; format: functional; parameters: scale not given: the % may be the effect or the level left; outline: as §3
Rattus norvegicus [16] = assay: Triglyceride level in Fischer 344 rat plasma at 0.3 mmol/kg, ip after 24 hrs; format: functional; outline: as §3

| Structure (SMILES) | inhibition [1] | Activity (Liver microsomes) | inhibition in vivo at 300 µmol/kg (Mus musculus [2]) | Activity (Mus musculus [3]) | also measured |
| --- | --- | --- | --- | --- | --- |
| CC(C)Cc1ccc([C@H](C)C(=O)O)cc1 | 20% | inactive |  |  |  |
| O=C(O)[C@@H]1CCCN1 |  | inactive |  |  |  |
| CC(C)C(=O)N1CCC[C@@H]1C(=O)OCCCc1cccnc1 |  | inactive | 1% | 77% | Activity [1]: inactive |
| CC(C)Cc1ccc(C(C)C(=O)N2CCCC2C(=O)OCCCc2cccnc2)cc1 (stereo not drawn) | 64% |  |  |  |  |
| CC(C)C(=O)N1CCCC1C(=O)O (stereo not drawn) |  | inactive |  |  |  |
| COc1cc(C)ccc1OC(=O)C1CCCN1C(=O)C(C)c1ccc(CC(C)C)cc1 (stereo not drawn) | 80% | inactive | 43% | 49.6% | Activity (Mus musculus [4]): 67.9%; IC50 [5]: 140 µM; inhibition in vivo at 150 µmol/kg (Mus musculus [6]): 21%; Activity [7]: 78% |
| CC(C)Cc1ccc(C(C)C(=O)N2CCCC2C(=O)O)cc1 (stereo not drawn) |  | inactive |  |  |  |
| NCCS [CYSTEAMINE] |  |  |  |  | Activity (Rattus norvegicus [8]): -7 g; Activity (Rattus norvegicus [9]): 40%; Activity (Rattus norvegicus [10]): 80% |
| CC(C)Cc1ccc(C(C)C(=O)O)cc1 (stereo not drawn) [IBUPROFEN] | 20% |  | 53% | 44.6% | Activity (Rattus norvegicus [11]): 111 mg/dL; Activity (Rattus norvegicus [12]): 38%; Activity (Rattus norvegicus [13]): 32%; Activity (Rattus norvegicus [14]): 38 mg/dL; Activity (Rattus norvegicus [8]): -13 g; Activity (Rattus norvegicus [15]): 41%; Activity (Rattus norvegicus [9]): 88%; Activity (Rattus norvegicus [10]): 50%; Activity (Rattus norvegicus [16]): 228 mg/dL |
| COc1cc(C)ccc1OC(=O)[C@H]1CCCN1C(=O)C(C)C |  | inactive | 1% | 79.3% | Activity [1]: inactive; inhibition [7]: 42% |
